# Screening data from PubChem BioAssay.
# OX1R antag-1: human HCRTR1 antagonism | O43613 | AID 434989 | CHO/OX1R cells, Fluo-8 calcium fluorescence, orexin A | inhibition, % at 5 µM | 330,000 tested, 0.43% active;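 active = inhibition above its plate's threshold, mean inhibition of all tested compounds on the plate plus 3 SD, cut at about 37% in these data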;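 note: 0% = orexin A challenge wells and 100% = SB-334867-A antagonist wells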
# GalR3 antag: antagonists of human GalR3. HEK293 GalR3-CNG cAMP membrane potential fluorescence; galR3 body fused to GalR1 C-terminus. AID 651719. 360,000 tested, 0.44% active. inhibition, % at 3 µM;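 active = inhibition above the screen-wide average plus 3 SD, cut at about 13% in these data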;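 note: forskolin and galanin both at EC90 stimulate the cells; cAMP rise reported by CNG channel membrane potential dye signal; 0% = forskolin plus galanin with DMSO and 100% = forskolin alone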
# Target sequence (O60755 1-299 limits assumed): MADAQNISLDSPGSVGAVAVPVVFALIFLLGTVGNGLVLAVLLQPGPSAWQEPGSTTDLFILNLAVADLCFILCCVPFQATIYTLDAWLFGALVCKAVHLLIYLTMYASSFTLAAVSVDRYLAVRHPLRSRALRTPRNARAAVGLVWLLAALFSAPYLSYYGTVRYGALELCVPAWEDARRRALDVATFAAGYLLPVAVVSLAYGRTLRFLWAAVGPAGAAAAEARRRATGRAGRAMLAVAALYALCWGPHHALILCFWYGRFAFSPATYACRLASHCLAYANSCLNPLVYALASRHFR
# TAAR1 agonist: agonists of human TAAR1. 360,000 tested, 0.99% active. CHO RD-HGA16 TAAR1, Fluo-8 calcium fluorescence; vehicle wells 0%, saturating PEA agonist 100%. activation, % at 3 µM;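 active = activation above the mean activation of all test compounds in the run plus 3 SD, cut at about 38% in these data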
# Target sequence (Q96RJ0 whole entry, looked up): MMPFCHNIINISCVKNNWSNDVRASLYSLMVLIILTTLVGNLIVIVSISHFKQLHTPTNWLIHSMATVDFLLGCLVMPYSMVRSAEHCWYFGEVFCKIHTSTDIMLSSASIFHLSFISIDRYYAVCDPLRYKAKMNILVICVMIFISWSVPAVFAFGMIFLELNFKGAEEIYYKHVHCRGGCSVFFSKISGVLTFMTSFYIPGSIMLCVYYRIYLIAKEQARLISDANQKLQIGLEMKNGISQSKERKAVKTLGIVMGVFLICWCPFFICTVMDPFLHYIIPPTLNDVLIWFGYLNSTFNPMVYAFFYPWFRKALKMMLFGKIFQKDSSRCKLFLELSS
#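 System: CHO-derived RD-HGA16 cells with stable Gα16 and human TAAR1. Times: 17-24 h plating, Fluo-8 75 min 37 °C, 30 min RT. Measured by: calcium-sensitive Fluo-8 signal, excitation 470-495, emission 515-575 nm. Read-out basis: % activation relative to PEA EC100 response. Control set: DMSO and PEA EC100. Repeats: no replicates (n 1).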
# CHO parental Ca: counter-screen for OX1R antagonists: effect in parental CHO cells; 330,000 tested, 0.63% active; AID 463079; inhibition, % at 5.6 µM; parental CHO-K1, ATP-induced calcium, Fluo-8 fluorescence;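 active = inhibition above that plate's mean sample inhibition plus 3 SD, cut at about 26% in these data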;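 note: 0% = ATP-challenged DMSO wells and 100% = DMSO wells without ATP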
#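 Test system: untransfected parental CHO cell line. Compound: one dose, 5.6 µM nominal. Detection: intracellular calcium via Fluo-8 no-wash fluorescent dye. Measure: % inhibition. Benchmarks: ATP-challenged DMSO wells low, unchallenged DMSO wells high.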
# TAAR1 antagonist: human TAAR1 antagonism. Q96RJ0. CHO RD-HGA16 TAAR1, Fluo-8 calcium fluorescence, antagonist. inhibition, % at 3 µM. 360,000 tested, 1.5% active;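 active = inhibition above a per-plate cutoff, the mean inhibition of test compounds on that plate plus 3 SD, cut at about 49% in these data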;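 note: 0% = DMSO plus EC80 beta-PEA response and 100% = DMSO alone without agonist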
#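 Test system – hTAAR1-expressing CHO RD-HGA16 cells, Gα16-coupled · Reagent – β-PEA at EC80 concentration, post-compound challenge · Compound dosing – 3 µM, single point · Timing – 140 s kinetic read after compound, 140 s after agonist · Detection – Fluo-8 intracellular calcium dye fluorescence, real-time kinetic reads · Control set – DMSO and EC80 PEA controls · Repeats – n of 1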
# OX1R antag-2: blocks the human orexin 1 receptor; OX1R-expressing cells, FRET antagonist read-out; inhibition, % at 6.6 µM; 330,000 tested, 1.8% active; AID 485270; in the data active = inhibition mostly above about 38%, no sharp cut-off; inactive = mostly below about 40%;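 note: 0% = agonist challenge alone and 100% = reference antagonist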
# TAAR1 ag confirm: human TAAR1 agonism, confirmed. 2,400 tested, 82% active. activation, % at 3 µM. AID 651783. shares compounds with TAAR1 agonist. CHO RD-HGA16 TAAR1, Fluo-8 calcium fluorescence; scaled: DMSO 0%, maximal phenethylamine 100%;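 active = activation above a cutoff set at the run's mean compound activation plus 3 SD, cut at about 39% in these data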
# Ga16 ag counter: nonselective agonist in parental cells, TAAR1 agonist counter-screen; CHO-Ga16 parental, Fluo-8 calcium fluorescence; normalized to maximal ATP response, DMSO zero; shares compounds with TAAR1 agonist; 2,400 tested, 50% active; activation, % at 3 µM; AID 651787;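 active = activation above the run cutoff, the mean activation over all tested wells plus 3 SD, cut at about 12% in these data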;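 note: 0% = DMSO wells and 100% = maximal ATP response on the peak over basal ratio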
# TAAR1 desensitize: counter-screen for human TAAR1 agonists: agonists that desensitize TAAR1; shares compounds with TAAR1 agonist; CHO RD-HGA16 hTAAR1, Fluo-8 calcium, beta-PEA response inhibition; inhibition, % at 3 µM; 2,400 tested, 46% active;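 active = inhibition above the run cutoff, the mean inhibition of all test compounds plus 3 SD, cut at about 49% in these data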;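 note: beta-PEA stimulus applied at its EC80; loss of beta-PEA calcium signal after compound pretreatment read as receptor desensitization; 0% = DMSO with beta-PEA at EC80 and 100% = DMSO alone without agonist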
# Ga16 nonsel ant: nonselective Ga16 antagonist in TAAR1 agonist counter-screen; shares compounds with TAAR1 agonist; 2,400 tested, 39% active; CHO-Ga16 ATP-induced calcium, Fluo-8 fluorescence; inhibition, % at 3 µM; AID 651952;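 active = inhibition above the plate's mean compound inhibition plus 3 SD, computed per plate, cut at about 22% in these data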;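 note: 0% = EC80 ATP with DMSO and 100% = DMSO wells without ATP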
# * marks the source's active call; other numbers are inactive results; . = not tested or not shown; ! = not active in a repeat. Sampled rows, rich in hits. Any-hit rate of the full collection: about 4.2%.
SMILES,OX1R antag-1,GalR3 antag,TAAR1 agonist,CHO parental Ca,TAAR1 antagonist,OX1R antag-2,TAAR1 ag confirm,Ga16 ag counter,TAAR1 desensitize,Ga16 nonsel ant
CCOC(=O)c1cncc(C#CCOC(=O)Nc2ccc(OC(F)(F)F)cc2)c1,23,-3,51*,-3,73*,10,49*,32*,81*,62*
COC(=O)C[C@H](NC(=O)Cn1cnc2c(OCc3ccccc3)ncnc21)C(=O)OC,3,-4,2,-10,-3,-1,.,.,.,.
CC(=O)c1sc(Nc2cccc3ccccc23)nc1C,-28,-6,-3,-10,-25,14,.,.,.,.
C[C@H]1CN[C@H](CCO)/C1=C\c1ccccc1,.,-8,47*,.,7,.,61*,0,18,10
O=c1[nH]n2c(=O)c3c([nH]c2c1N=Nc1cccc(Cl)c1)CCC3,4,-1,-4,-11,8,19,.,.,.,.
O=C(COc1ccc(F)cc1)NNC(=O)c1cc2ccccc2oc1=O,-24,-6,.,-14,.,57,.,0,.,4
O=C(NCC(c1ccco1)N1CCOCC1)c1cccc([N+](=O)[O-])c1 (stereo not drawn),-9,-3,-2,-13,-20,26,.,.,.,.
CC1(C(=O)NC(=S)NNC(=O)c2ccncc2)CCCCC1,21,1,92*,-5,24,11,70*,52*,22,23*
COc1cc2c(c(OC)c1OC)C1(CCCCC1)CC2NCC=C(C)C (stereo not drawn),.,-8,50*,.,0,.,12,1,-10,1
COC(=O)[C@]12CCCCC=C1N(Cc1ccccc1)C(=O)[C@H](CC(=O)NCCc1ccccc1OC)C2,.,-3,70*,.,57*,.,91*,2,77*,6
Cc1nn(CCc2n[nH]c(=S)n2-c2cccc(Cl)c2)c(C)c1[N+](=O)[O-],-26,-5,5,-9,13,6,.,.,.,.
Nc1nonc1-n1nnc(C(=O)N/N=C/c2cccc(Cl)c2)c1-c1cccs1,4,-7,7,-7,11,-2,.,.,.,.
CCOc1ccc(C(C)=O)cc1CC(C(N)=O)C(N)=O,2,1,1,-5,-1,17,.,.,.,.
Cc1ccc(C(=O)O/N=C(\N)Cc2cccc3ccccc23)cc1,-21,-8,57*,-21,40,7,52*,-1,11,-1
FC(F)(F)c1cccnc1Oc1ccc(C2=NCCS2)cc1,-11,-3,84*,-11,57*,8,58*,58*,62*,43*
O=C(COC(=O)CCC(=O)c1cccs1)NCc1ccc(Cl)cc1,11,-7,-2,-14,-2,4,.,.,.,.
O=S(=O)(c1ccccc1)N(CC1CO1)c1ccccc1 (stereo not drawn),-5,-4,1,8,-9,22,.,.,.,.
COc1cc(Nc2nc(-c3ccccc3)c3cc(C)ccc3n2)cc(OC)c1OC,-48,-2,-2,-36,18,8,.,.,.,.
Cc1ccc(S(=O)(=O)N2CCOC2CNC(=O)C(=O)NCCc2ccccc2)cc1 (stereo not drawn),-19,-4,58*,-5,37,44,82*,1,41,15
CN(C[C@H](Cc1ccccc1)N(C[C@H](Cc1cccc2ccccc12)N(CCc1ccccc1)N=O)N=O)N=O,-37,-2,69*!,-19,-5,6,46*,1,5,10
COc1ccc2noc3c2c1C(=O)c1ccccc1-3,51*,-3,150*,51*,67*,100*,74*,63*,75*,61*
Cc1ccc(Nc2nc(N)nc(N)c2N=O)cc1Cl,.,-8,75*,.,-1,.,109*,29*,37,1
CC(OC(=O)c1cc[n+]([O-])cc1)C(=O)Nc1ccc(C(N)=O)cc1 (stereo not drawn),0,-3,2,5,14,2,.,.,.,.
CCOC(=O)C1=NN(C(=O)c2ccc(OC)cc2)C(O)(c2ccc(Cl)cc2)C1 (stereo not drawn),-19,-4,65*,-9,11,2,80*,64*,41,30*
Cc1n[nH]c(C)c1N1C(=O)c2cccc3c(N4CCCCCC4)ccc(c23)C1=O,90*,-4,148*,76*,82*,14,88*,119*,74*,82*
SMILES,OX1R antag-1,GalR3 antag,TAAR1 agonist,CHO parental Ca,TAAR1 antagonist,OX1R antag-2,TAAR1 ag confirm,Ga16 ag counter,TAAR1 desensitize,Ga16 nonsel ant
N=C(N)SCc1ccccc1Cl,-7,3,72*,2,44,4,82*,3,73*,12
O=c1cnnc(Nc2ccc(Cl)c(C(F)(F)F)c2)[nH]1,-11,-5,24,-11,11,43,.,.,.,.
CC(=O)Nc1ccc(S(=O)(=O)N2CCN(C(=O)c3ccco3)CC2)cc1,10,-9,6,-6,-2,12,.,.,.,.
O=c1cc(-c2ccc(O)cc2)oc2ccc3ccccc3c12,1,-5,16,-16,-23,15,.,.,.,.
Cc1c([N+](=O)[O-])cc(C(=O)Nc2ccc3ncccc3c2)cc1[N+](=O)[O-],-18,-2,-1,-1,-17,9,.,.,.,.
C[C@@H]1CN([C@H](C)CO)C(=O)CCCn2nncc2CO[C@H]1CN(C)Cc1ccc(-c2ccccc2)cc1,.,-1,0,.,-8,.,.,.,.,.
CC1CC1C(=O)OCC(=O)N(C)c1c(N)n(Cc2ccccc2)c(=O)[nH]c1=O (stereo not drawn),-9,4,51*,12,-20,14,4,14*,3,9
COC(=O)c1sc(S(=O)(=O)NCCC(=O)O)c(C(=O)OC)c1C,2,-3,0,-3,-11,7,.,.,.,.
N#CC(C#N)=C1C=C2C=C(N3CCOCC3)CCC2CC1 (stereo not drawn),.,-4,682*,.,109*,.,726*,880*,106*,103*
Cc1nn2c(N3CCN(C)CC3)c3c(nc2c1-c1ccccc1)CCCC3,-22,-6,4,-16,8,18,.,.,.,.
Cc1ccc(CSCCNC(=O)CSCc2ccc([N+](=O)[O-])cc2)cc1,-18,-4,4,-17,17,7,.,.,.,.
